Each structure is given as a SMILES string.

For assay [1], the target named is Beta-lactamase (Pseudomonas aeruginosa (strain ATCC 15692 / PAO1 / 1C / PRS 101 / LMG12228), UniProt P24735). Nature of the assay: Inhibition of Pseudomonas aeruginosa CL5701 AmpC by spectrophotometric assay. The essentials: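 AmpC from Pseudomonas aeruginosa, in 100 mM KH₂PO₄ buffer pH 7 with 0.005% BSA. Inhibitor serially diluted from DMSO and preincubated with enzyme 40 min at room temperature. Nitrocefin then added for a further 40 min. Quenched with 2.5 N acetic acid, absorbance read at 492 nm. IC₅₀ taken from semi-log plots of inhibition versus inhibitor concentration.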

For assay [2], the target named is Beta-lactamase (Pseudomonas aeruginosa (strain ATCC 15692 / PAO1 / 1C / PRS 101 / LMG12228)) (UniProt P24735). Nature of the assay: Inhibition of AmpC in Pseudomonas aeruginosa CL5701 assessed as concentration required to reduce the imipenen MIC from 32 ug/ml to 4 ug/ml by in vitro synergy assay.
Sequence of Beta-lactamase (Pseudomonas aeruginosa (strain ATCC 15692 / PAO1 / 1C / PRS 101 / LMG12228)) (P24735 27-397 limits assumed): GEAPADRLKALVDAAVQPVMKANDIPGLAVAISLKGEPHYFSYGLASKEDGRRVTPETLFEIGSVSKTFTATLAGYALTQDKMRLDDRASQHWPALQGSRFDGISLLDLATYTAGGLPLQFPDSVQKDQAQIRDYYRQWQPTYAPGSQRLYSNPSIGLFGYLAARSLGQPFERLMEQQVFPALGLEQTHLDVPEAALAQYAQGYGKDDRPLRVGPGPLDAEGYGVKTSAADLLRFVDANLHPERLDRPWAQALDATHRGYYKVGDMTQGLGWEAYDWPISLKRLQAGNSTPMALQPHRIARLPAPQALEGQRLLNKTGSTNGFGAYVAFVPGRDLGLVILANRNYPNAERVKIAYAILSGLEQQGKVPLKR

Sequence of Beta-lactamase (P24735 whole entry): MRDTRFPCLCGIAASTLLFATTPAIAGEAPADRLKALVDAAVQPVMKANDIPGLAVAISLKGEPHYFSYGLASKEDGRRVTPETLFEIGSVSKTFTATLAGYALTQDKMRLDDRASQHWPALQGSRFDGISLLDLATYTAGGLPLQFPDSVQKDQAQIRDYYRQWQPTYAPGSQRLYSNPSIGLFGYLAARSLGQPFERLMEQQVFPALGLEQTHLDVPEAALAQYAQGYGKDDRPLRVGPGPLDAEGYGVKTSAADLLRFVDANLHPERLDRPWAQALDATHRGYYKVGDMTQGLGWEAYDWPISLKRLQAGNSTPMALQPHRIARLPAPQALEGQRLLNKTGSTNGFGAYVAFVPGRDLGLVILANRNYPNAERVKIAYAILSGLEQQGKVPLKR

What is called IC50 is the concentration that inhibits the measured activity by half. High values mean a need for much substance, low ones inhibition by little substance. Consider `NCCN1CCC[C@H](NC(=O)N2CC[C@@H]3[C@H]2C(=O)N3S(=O)(=O)O)CC1`, for which, in assay [1], half-maximal inhibition (IC50) was put at 600 nM. In addition, in assay [2], the Activity is 25 µM.
For `CN(C)CCN1CCC[C@H](NC(=O)N2CC[C@@H]3[C@H]2C(=O)N3S(=O)(=O)O)CC1` the same measures were 900 nM and 100 µM.
For `O=C(N[C@H]1CCCN(CCO)CC1)N1CC[C@@H]2[C@H]1C(=O)N2S(=O)(=O)O` the same measures were 900 nM and 25 µM.
Take `CN1CCC[C@H](NC(=O)N2CC[C@@H]3[C@H]2C(=O)N3S(=O)(=O)O)CC1`: the IC50 in assay [1] was 2600 nM. Moreover, in assay [2], the Activity turned out to be 25 µM.
As to `NC(=O)N1CC[C@@H]2[C@H]1C(=O)N2S(=O)(=O)O`, the IC50 in assay [1] came out at 16000 nM. Moreover, the Activity in assay [2] was greater than 100 µM.
For `CN(C)CCCNC(=O)N1CC[C@@H]2[C@H]1C(=O)N2S(=O)(=O)O` the same measures were 2100 nM and 25 µM.
For the compound `O=C(N[C@H]1CCCN(CCCO)CC1)N1CC[C@@H]2[C@H]1C(=O)N2S(=O)(=O)O`, it took 1100 nM to reach half-maximal inhibition in assay [1] (IC50). Besides, the Activity in assay [2] came to 50 µM.
For `CN(C)CCCCNC(=O)N1CC[C@@H]2[C@H]1C(=O)N2S(=O)(=O)O` the same measures were 1600 nM and 25 µM.
For `CNCCCNC(=O)N1CC[C@@H]2[C@H]1C(=O)N2S(=O)(=O)O` the same measures were 5300 nM and 50 µM.
For `CN(C)CCCCCNC(=O)N1CC[C@@H]2[C@H]1C(=O)N2S(=O)(=O)O` the same measures were 1900 nM and 100 µM.
As to `C[N+]1(C)CCC[C@H](NC(=O)N2CC[C@@H]3[C@H]2C(=O)N3S(=O)(=O)[O-])CC1`, the midpoint of inhibition in assay [1], the IC50, lay at 1500 nM. Further, in assay [2], the Activity came out at 50 µM.
For `CNCCCCNC(=O)N1CC[C@@H]2[C@H]1C(=O)N2S(=O)(=O)O` the same measures were 3500 nM and 25 µM.
For `CC(C)NC(=O)N1CC[C@@H]2[C@H]1C(=O)N2S(=O)(=O)O`, in assay [1], 1800 nM corresponded to half-maximal inhibition (IC50). In assay [2], the Activity is greater than 100 µM.
For `O=C1[C@H]2NCC[C@H]2N1S(=O)(=O)O` the same measures were greater than 250000 nM and greater than 100 µM.
